The list is not random: actives were taken first. Their share in the collection is about 5.8%.
T cruzi growth-1 – inhibitors of T. cruzi proliferation | T. cruzi beta-gal in NIH3T3, GalScreen luminescence, 90 h | inhibition, % at 8.34 µM | 77,000 compounds, 5.9% hits;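 active means mean inhibition above about 93%, with at least 55% of replicates each passing it, limit read from the data, passing the limit was not always enough; inconclusive means only one of those two conditions holds; inactive means neither condition holds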
GASC1 inh – inhibitors of human demethylase GASC-1 KDM4C. GST-KDM4C 2-372, H3K9me3 peptide, LANCE TR-FRET. inhibition, % at 12.5 µM. 96,000 compounds, 0.15% hits. AID 720574;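 active means mean replicate inhibition above about 25%, with at least 55% of replicates also reaching it, limit read from the data, passing the limit was not always enough; inconclusive means only one of those two conditions met; inactive means neither condition met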
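material = GST-tagged GASC-1 (JMJD2C) catalytic fragment, aa 2-372 | amount = enzyme final amount 10 nM | medium = HEPES buffer, pH 7.5, plus ascorbate | also added = H3K9me3 peptide substrate, Fe(II), 2-oxoglutarate | dosing = single dose | times = 30 min demethylation and 1 h detection at room temperature | detection = LANCE TR-FRET | read-out basis = Fall in 671/618 emission ratio as inhibition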
IDH1 mut inh – blocks human IDH1 R132H reductase activity; diaphorase/resazurin fluorescence, 60 min; inhibition, % at 10 µM; 70,000 compounds, 0.18% hits; AID 624101; in the data active means inhibition above about 34%; inconclusive means no clear call, values can overlap the other calls; inactive means below about 11%;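 further: 0% = DMSO and 100% = no enzyme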
Target sequence (O75874 whole entry R132H): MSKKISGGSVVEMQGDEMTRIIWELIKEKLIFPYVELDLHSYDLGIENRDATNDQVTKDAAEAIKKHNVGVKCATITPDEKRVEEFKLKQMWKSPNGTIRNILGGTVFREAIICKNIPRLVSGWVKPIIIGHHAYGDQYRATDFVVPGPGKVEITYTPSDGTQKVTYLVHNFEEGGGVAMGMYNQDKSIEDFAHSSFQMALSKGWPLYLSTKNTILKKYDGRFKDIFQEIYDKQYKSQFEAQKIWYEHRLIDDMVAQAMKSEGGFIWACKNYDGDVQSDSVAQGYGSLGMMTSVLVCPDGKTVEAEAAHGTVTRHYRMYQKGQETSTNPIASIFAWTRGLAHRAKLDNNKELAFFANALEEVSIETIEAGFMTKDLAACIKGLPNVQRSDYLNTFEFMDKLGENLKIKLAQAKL
Pf Dd2 inh – blocks growth of Plasmodium falciparum Dd2 parasites; P. falciparum Dd2 growth, SYBR Green, 72 h; active compounds read low; activity change, % at 10 µM; 94,000 compounds, 2.3% hits; AID 1159554; in the data active means activity change below about -80%; inconclusive means no clear call, values can overlap the other calls
T cruzi growth-2 – Trypanosoma cruzi proliferation inhibition; 5,600 compounds, 72% hits; inhibition, % at 8.35 µM; T. cruzi beta-gal in NIH3T3, GalScreen luminescence, 90 h; shares compounds with T cruzi growth-1;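 active means mean replicate inhibition above about 95% and at least 55% of replicates individually reaching it, limit read from the data; inconclusive means only one of the two criteria is met; inactive means neither criterion is met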
T cruzi growth-3 – Trypanosoma cruzi proliferation inhibition; shares compounds with T cruzi growth-1; T. cruzi beta-gal in NIH3T3, GalScreen luminescence, 90 h; inhibition, % at 2.09 µM; 5,600 compounds, 21% hits; AID 651740;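 active means mean inhibition above about 95%, with at least 55% of replicates also reaching it, limit read from the data; inconclusive means meets just one of the two conditions; inactive means meets neither condition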;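 further: plate controls were neutral control median for no effect and positive control median for full effect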
3T3 cytotox – cytotoxicity in mouse NIH/3T3 fibroblasts; AID 651742; shares compounds with T cruzi growth-1; NIH/3T3 viability, CellTiter-Glo ATP luminescence, 90 h; cytotoxicity (signal decrease), % at 8.35 µM; 5,600 compounds, 14% hits;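 active means mean signal decrease across replicates above about 35% based on untreated-well scatter, with enough replicates individually passing, limit read from the data; inconclusive means no rule stated though some were filed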;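 further: 0% = median of neutral control wells and 100% = median of positive control wells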
3T3 cytotox 2 – cytotoxicity in mouse NIH/3T3 fibroblasts; AID 651744; inhibition, % at 24.9 µM; NIH/3T3 viability, CellTiter-Glo ATP luminescence, 90 h; 5,600 compounds, 56% hits; shares compounds with T cruzi growth-1;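 active means mean loss of cell viability signal at or above a set limit, and enough replicates individually reaching it; inconclusive means meets only the mean limit or only the replicate share; inactive means meets neither condition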;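 further: 0% = median of neutral control wells and 100% = median of positive control wells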
* hit, by the source's call.

`O=c1n(-c2ccc(F)cc2)nc2n1CCCN2` gave IDH1 mut inh 3.
Screening Cc1ccc(S(=O)(=O)N(C)C[C@H]2OCCCC[C@H](C)Oc3ccc(NS(=O)(=O)c4ccc(Cl)cc4)cc3C(=O)N([C@@H](C)CO)C[C@H]2C)cc1 returned T cruzi growth-1 inconclusive, GASC1 inh 0, IDH1 mut inh 0, Pf Dd2 inh -64, T cruzi growth-2 104*, T cruzi growth-3 108*, 3T3 cytotox -37 and 3T3 cytotox 2 -16.
C[C@H]1CN([C@@H](C)CO)S(=O)(=O)c2ccc(C#Cc3ccc(F)cc3)cc2O[C@@H]1CN(C)C(=O)c1ccccn1 was read as T cruzi growth-1 inconclusive, GASC1 inh -1, Pf Dd2 inh -66, T cruzi growth-2 102*, T cruzi growth-3 29, 3T3 cytotox 1 and 3T3 cytotox 2 52*.
For CC(C)CC#Cc1ccc([C@H]2[C@H]3CN(C(=O)Nc4ccccc4)CCCCN3[C@H]2CO)cc1 the results were T cruzi growth-1 101*, GASC1 inh 8, Pf Dd2 inh 4, T cruzi growth-2 98*, T cruzi growth-3 91, 3T3 cytotox 27 and 3T3 cytotox 2 83*.
For Cc1ccc(S(=O)(=O)N(C)C[C@@H]2OCCCC[C@H](C)Oc3ccc(NC(=O)NC4CCCCC4)cc3C(=O)N([C@@H](C)CO)C[C@@H]2C)cc1 the results were T cruzi growth-1 101*, GASC1 inh -1, IDH1 mut inh 1, Pf Dd2 inh -83*, T cruzi growth-2 106*, T cruzi growth-3 93, 3T3 cytotox 3 and 3T3 cytotox 2 1.
Screening N#C[C@@H]1[C@H](c2ccccc2)[C@@H](CO)N1C(=O)Cc1ccccc1 returned T cruzi growth-1 109*, GASC1 inh -1, Pf Dd2 inh 13, T cruzi growth-2 6, T cruzi growth-3 -7, 3T3 cytotox -7 and 3T3 cytotox 2 1.
For COc1ccc(C#Cc2ccc3c(c2)[C@@H]2[C@@H](CCN2C(=O)c2ccccc2F)[C@H](CO)N3)cc1 the results were T cruzi growth-1 100*, GASC1 inh 0, Pf Dd2 inh -33, T cruzi growth-2 93, T cruzi growth-3 19, 3T3 cytotox -15 and 3T3 cytotox 2 9.
For C[C@@H]1CN([C@H](C)CO)S(=O)(=O)c2ccc(C#CC(C)(C)O)cc2O[C@@H]1CN(C)Cc1ccc(-c2ccccc2)cc1 the results were T cruzi growth-1 125*, GASC1 inh 1, Pf Dd2 inh -63, T cruzi growth-2 83, T cruzi growth-3 110*, 3T3 cytotox 45* and 3T3 cytotox 2 107*.
Screening C[C@H](CO)N1C[C@H](C)[C@H](CN(C)C(=O)Nc2cccc3ccccc23)Oc2ccc(NC(=O)Nc3ccc4c(c3)OCO4)cc2CC1=O returned T cruzi growth-1 -35, GASC1 inh -2, IDH1 mut inh -1 and Pf Dd2 inh 0.
For C[C@@H]1CN([C@@H](C)CO)S(=O)(=O)c2ccc(C#CC3CC3)cc2O[C@H]1CN(C)C(=O)C1CCCCC1 the results were T cruzi growth-1 inconclusive, GASC1 inh -2, Pf Dd2 inh -43, T cruzi growth-2 105*, T cruzi growth-3 81, 3T3 cytotox 38* and 3T3 cytotox 2 29*.
`CN1C(=O)c2cc(NC(=O)c3cnccn3)ccc2OC[C@H]2O[C@@H](CC(=O)N[C@H]3CCN(Cc4ccccc4)C3)CC[C@H]21` gave T cruzi growth-1 114*, GASC1 inh 4, Pf Dd2 inh inconclusive, T cruzi growth-2 104*, T cruzi growth-3 103*, 3T3 cytotox -9 and 3T3 cytotox 2 -10.
For O=C(C[C@@H]1CC[C@@H]2[C@H](COC[C@@H](O)CN2C(=O)Nc2ccc(Cl)c(Cl)c2)O1)NCc1ccccc1 the results were T cruzi growth-1 60, GASC1 inh 0 and Pf Dd2 inh 5.
COc1ccc(C#Cc2ccc([C@@H]3[C@H](CO)N4CCCCN(C(=O)c5ccncc5)C[C@@H]34)cc2)cc1 was read as T cruzi growth-1 105*, GASC1 inh -1, Pf Dd2 inh -32, T cruzi growth-2 88, T cruzi growth-3 74, 3T3 cytotox 21 and 3T3 cytotox 2 104*.
Screening COc1ccc(C#Cc2ccc3c(c2)[C@H]2[C@H](CCN2C(=O)C2CCCCC2)[C@@H](CO)N3)cc1 returned T cruzi growth-1 84, GASC1 inh 0 and Pf Dd2 inh -55.
`COc1ccc(S(=O)(=O)N(C)C[C@H]2Oc3cc(-c4cccc(F)c4)ccc3S(=O)(=O)N([C@H](C)CO)C[C@H]2C)cc1` gave GASC1 inh -2, IDH1 mut inh 1 and Pf Dd2 inh -14.
`O=C(c1ccccc1)N1CC[C@@H]2[C@@H](CO)Nc3ccc(C#Cc4ccccc4F)cc3[C@@H]21` gave T cruzi growth-1 101*, GASC1 inh 1, Pf Dd2 inh -53, T cruzi growth-2 106*, T cruzi growth-3 71, 3T3 cytotox -5 and 3T3 cytotox 2 96*.
C[C@H]1CCCCO[C@H](CN(C)Cc2ccc(C(F)(F)F)cc2)[C@@H](C)CN([C@@H](C)CO)C(=O)c2cc(NC(=O)c3ccncc3)ccc2O1 was read as T cruzi growth-1 98*, GASC1 inh 0, Pf Dd2 inh -61, T cruzi growth-2 103*, T cruzi growth-3 31, 3T3 cytotox 3 and 3T3 cytotox 2 106*.
`COc1ccc(S(=O)(=O)N(C)C[C@H]2Oc3c(NC(=O)Nc4ccc5c(c4)OCO5)cccc3C(=O)N([C@H](C)CO)C[C@H]2C)cc1` gave T cruzi growth-1 8, GASC1 inh 1, IDH1 mut inh 1 and Pf Dd2 inh -14.
Screening C[C@@H]1CN([C@@H](C)CO)C(=O)c2cc(C#CCN(C)C)cnc2O[C@@H]1CN(C)C(=O)c1ccc(F)cc1 returned T cruzi growth-1 -54, GASC1 inh 4, IDH1 mut inh 1 and Pf Dd2 inh 13.
`Cc1cc(C(=O)Nc2cccc3c2O[C@@H](CN(C)Cc2ccccc2)[C@@H](C)CN([C@H](C)CO)C3=O)n(C)n1` gave T cruzi growth-1 26, GASC1 inh 2, IDH1 mut inh 1 and Pf Dd2 inh 10.
C[C@@H]1CN([C@H](C)CO)C(=O)c2cccc(NC(=O)c3nc4ccccc4s3)c2O[C@H]1CN(C)Cc1ccc(C(F)(F)F)cc1 was read as T cruzi growth-1 96, GASC1 inh -1 and Pf Dd2 inh -77.

Compound activity as filed in PubChem.
